ChEMBL document CHEMBL4373687, “Introducing nitrogen atoms to amidoalkylindoles: potent and selective cannabinoid type 2 receptor agonists with improved aqueous solubility” (Medchemcomm, 2019)
pEC50: −log10 of the molar value.

What was measured:
[1] = target: T1, Cannabinoid receptor 2 (Homo sapiens, UniProt P34972); assay: Antagonist activity at human CB2-receptor expressed in CHO-K1 cells coexpressing G-alpha16 at 10 uM pre-incubated for 10 mins and later treated with 100 nM CB-receptor agonist, CP55940 by Fluo-4-AM dye based calcium mobilization assay; type: functional, cell-based
T1 sequence (P34972 whole entry): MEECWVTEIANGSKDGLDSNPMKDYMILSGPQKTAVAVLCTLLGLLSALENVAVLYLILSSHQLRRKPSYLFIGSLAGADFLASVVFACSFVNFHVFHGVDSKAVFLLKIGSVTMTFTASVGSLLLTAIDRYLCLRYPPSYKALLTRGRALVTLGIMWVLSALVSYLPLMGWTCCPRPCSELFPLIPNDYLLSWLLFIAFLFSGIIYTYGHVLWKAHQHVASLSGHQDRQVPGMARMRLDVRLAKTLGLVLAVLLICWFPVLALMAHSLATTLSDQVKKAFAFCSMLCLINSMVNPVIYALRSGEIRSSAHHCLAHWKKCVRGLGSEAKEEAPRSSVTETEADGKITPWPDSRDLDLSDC
Method in brief: (§1)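 CHO-K1 cells stably co-expressing Gα16 and human CB1 or CB2, loaded with 2 μM fluo-4 AM in HBSS pH 7.4 at 37 °C for 45 min. Pre-incubated with compound for 10 min at room temperature, then CP55940 added at 100 nM. Peak calcium read over 60 s (ex 485/em 525 nm). Rimonabant positive control. Actives got eight-point curves in triplicate, sigmoidal fit for IC50.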

[2] = Kinetic aqueous solubility of compound in phosphate-buffer containing 1% DMSO ultrasonicated for 10 mins at pH 1.4 measured using 50-95% methanol in water as gradient for 23 mins by HPLC analysis; type: physicochemical; settings: pH 1.4, 10 min
Method in brief: (§2)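 Kinetic solubility: 10 mM DMSO stock diluted into 10 mM phosphate buffer pH 7.4 or 1.4 (final 1% DMSO), sonicated 10 min at room temperature, filtered 0.22 μm. Quantified by C18 HPLC against a standard curve. Gradient 50–95% methanol/water with trifluoroacetic acid over 23 min at 1.0 mL/min. n = 3.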

[3] = target: T2, Cannabinoid receptor 1 (Homo sapiens, UniProt P21554); assay: Antagonist activity at human CB1-receptor expressed in CHO-K1 cells coexpressing G-alpha16 at 10 uM pre-incubated for 10 mins and later treated with 100 nM CB-receptor agonist, CP55940 by Fluo-4-AM dye based calcium mobilization assay; type: cell-based; method in brief: as §1
T2 sequence (P21554 whole entry): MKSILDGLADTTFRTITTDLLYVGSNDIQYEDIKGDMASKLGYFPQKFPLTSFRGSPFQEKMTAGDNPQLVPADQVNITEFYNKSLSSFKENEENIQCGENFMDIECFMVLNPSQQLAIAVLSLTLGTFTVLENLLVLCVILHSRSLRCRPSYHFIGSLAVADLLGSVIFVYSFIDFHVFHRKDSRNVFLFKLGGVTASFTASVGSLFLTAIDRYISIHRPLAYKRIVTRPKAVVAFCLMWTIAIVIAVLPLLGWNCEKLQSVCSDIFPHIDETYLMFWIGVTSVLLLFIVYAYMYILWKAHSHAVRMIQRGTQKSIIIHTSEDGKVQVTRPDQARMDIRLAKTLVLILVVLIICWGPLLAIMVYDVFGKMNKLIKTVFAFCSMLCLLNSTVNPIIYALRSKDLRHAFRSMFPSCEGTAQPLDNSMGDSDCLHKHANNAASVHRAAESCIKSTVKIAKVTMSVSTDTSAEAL

[4] = target: T1, Cannabinoid receptor 2; assay: Agonist activity at human CB2-receptor expressed in CHO-K1 cells coexpressing G-alpha16 by Fluo-4-AM dye based calcium mobilization assay; type: functional, cell-based; settings: read-out: EC50
[5] = target: T2, Cannabinoid receptor 1; assay: Agonist activity at human CB1-receptor expressed in CHO-K1 cells coexpressing G-alpha16 at 10 uM by Fluo-4-AM dye based calcium mobilization assay; type: cell-based; settings: cho-k1, 10 µM
Method in brief: (§3)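 CHO-K1 cells stably co-expressing Gα16 and human CB1 or CB2, seeded 24 h. Loaded with 2 μM fluo-4 AM in HBSS (with sulfinpyrazone, pH 7.4) at 37 °C for 45 min. Compound added and calcium fluorescence recorded (ex 485/em 525 nm). CP55940 positive control, DMSO negative control. Compounds with >50% activation at 10 μM got eight-point curves in triplicate, sigmoidal fit for EC50.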

[6] = target: T1, Cannabinoid receptor 2; assay: Antagonist activity at human CB2-receptor expressed in CHO-K1 cells coexpressing G-alpha16 pre-incubated for 10 mins and later treated with 100 nM CB-receptor agonist, CP55940 by Fluo-4-AM dye based calcium mobilization assay; type: functional, cell-based; settings: cho-k1; method in brief: as §1
[7] = target: T2, Cannabinoid receptor 1; assay: Antagonist activity at human CB1-receptor expressed in CHO-K1 cells coexpressing G-alpha16 pre-incubated for 10 mins and later treated with 100 nM CB-receptor agonist, CP55940 by Fluo-4-AM dye based calcium mobilization assay; type: cell-based; method in brief: as §1
[8] = Kinetic aqueous solubility of compound in phosphate-buffer containing 1% DMSO ultrasonicated for 10 mins at pH 7.4 measured using 50-95% methanol in water as gradient for 23 mins by HPLC analysis; type: physicochemical; method in brief: as §2
[9] = target: T1, Cannabinoid receptor 2; assay: Agonist activity at human CB2-receptor expressed in CHO-K1 cells coexpressing G-alpha16 assessed as maximum efficacy by Fluo-4-AM dye based calcium mobilization assay relative to CP55940; type: functional, cell-based; method in brief: as §3
[10] = target: T1, Cannabinoid receptor 2; assay: Agonist activity at human CB2-receptor expressed in CHO-K1 cells coexpressing G-alpha16 at 10 uM by Fluo-4-AM dye based calcium mobilization assay; type: functional, cell-based; method in brief: as §3
[11] = target: T2, Cannabinoid receptor 1; assay: Agonist activity at human CB1-receptor expressed in CHO-K1 cells coexpressing G-alpha16 by Fluo-4-AM dye based calcium mobilization assay; type: cell-based; settings: read-out: EC50
[12] = target: T2, Cannabinoid receptor 1; assay: Agonist activity at human CB1-receptor expressed in CHO-K1 cells coexpressing G-alpha16 assessed as maximum efficacy by Fluo-4-AM dye based calcium mobilization assay relative to CP55940; type: cell-based; method in brief: as §3
[13] = Kinetic aqueous solubility of compound in phosphate-buffer containing 1% DMSO ultrasonicated for 10 mins at pH 1.4 measured using 60-95% methanol in water as gradient for 19 mins by HPLC analysis; type: physicochemical; settings: pH 1.4, 10 min
Method in brief: (§4)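 Kinetic solubility: 10 mM DMSO stock diluted into 10 mM phosphate buffer pH 7.4 or 1.4 (final 1% DMSO), sonicated 10 min at room temperature, filtered 0.22 μm. Quantified by C18 HPLC against a standard curve. Gradient 60–95% methanol/water with trifluoroacetic acid over 19 min at 1.0 mL/min. n = 3.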

[14] = Kinetic aqueous solubility of compound in phosphate-buffer containing 1% DMSO ultrasonicated for 10 mins at pH 7.4 measured using 60-95% methanol in water as gradient for 19 mins by HPLC analysis; type: physicochemical; settings: pH 7.4, 10 min; method in brief: as §4
[15] = Kinetic aqueous solubility of compound in phosphate-buffer containing 1% DMSO ultrasonicated for 10 mins at pH 1.4 measured using 80-95% methanol in water as gradient for 19 mins by HPLC analysis; type: physicochemical; settings: pH 1.4, 10 min
Method in brief: (§5)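 Kinetic solubility: 10 mM DMSO stock diluted into 10 mM phosphate buffer pH 7.4 or 1.4 (final 1% DMSO), sonicated 10 min at room temperature, filtered 0.22 μm. Quantified by C18 HPLC against a standard curve. Gradient 80–95% methanol/water with trifluoroacetic acid over 19 min at 1.2 mL/min. n = 3.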

[16] = Kinetic aqueous solubility of compound in phosphate-buffer containing 1% DMSO ultrasonicated for 10 mins at pH 7.4 measured using 80-95% methanol in water as gradient for 19 mins by HPLC analysis; type: physicochemical; settings: pH 7.4, 10 min; method in brief: as §5
[17] = Kinetic aqueous solubility of compound in phosphate-buffer containing 1% DMSO ultrasonicated for 10 mins at pH 7.4 by HPLC analysis; type: physicochemical; settings: pH 7.4, 10 min
Method in brief: (§6)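 Kinetic solubility: 10 mM DMSO stock diluted into 10 mM phosphate buffer at pH 7.4 or 1.4 (final 1% DMSO). Sonicated 10 min at room temperature and filtered through a 0.22 μm PTFE filter. Concentration determined by reversed-phase C18 HPLC (275/290 nm) against a standard curve. n = 3.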

[18] = Kinetic aqueous solubility of compound in phosphate-buffer containing 1% DMSO ultrasonicated for 10 mins at pH 1.4 by HPLC analysis; type: physicochemical; settings: pH 1.4, 10 min; method in brief: as §6

Structure (SMILES) | inhibition [1] [%] | inhibition at 10 µM [3] [%] | pEC50 [4] | Activity [5] [%] | IC50 [6] | IC50 [7] | Emax [9] [%] | Activity [10] [%] | pEC50 [11] | other results
O=C(NC12CC3CC(CC(C3)C1)C2)c1cn(CCN2CCOCC2)c2ncccc12 | < 50 | < 50 | 7.32 | < 50 | Not Active | Not Active | 25.7 | > 50 | < 5.00 | Kinetic_solubility [2]: 86.6 uM/L; log(Kinetic_solubility) [2]: -4.06; Kinetic_solubility [8]: 69.43 uM/L; log(Kinetic_solubility) [8]: -4.15
O=C(NC12CC3CC(CC(C3)C1)C2)c1n[nH]c2ccccc12 | < 50 | < 50 | 7.07 | > 50 | Not Active | Not Active | 73.9 | > 50 | 4.77 | Emax [12]: 67.3%; Kinetic_solubility [13]: < 10 uM/L; log(Kinetic_solubility) [13]: < -5; Kinetic_solubility [14]: < 10 uM/L; log(Kinetic_solubility) [14]: < -5
O=C(NC12CC3CC(CC(C3)C1)C2)c1cc2ccccc2n1CCCCO | – | – | – | – | – | – | – | – | – | Kinetic_solubility [15]: 16.77 uM/L; log(Kinetic_solubility) [15]: -4.78; Kinetic_solubility [16]: 23.71 uM/L; log(Kinetic_solubility) [16]: -4.63
O=C(NC12CC3CC(CC(C3)C1)C2)c1nc2ccccc2n1CCCCCO | < 50 | < 50 | 7.17 | < 50 | Not Active | Not Active | 64 | > 50 | < 5.00 | Kinetic_solubility [17]: 32.88 uM/L; log(Kinetic_solubility) [17]: -4.48; Kinetic_solubility [18]: 96 uM/L; log(Kinetic_solubility) [18]: -4.02
